Laboratory results: ChEMBL document CHEMBL1687766, “In vitro activity of the new multivalent glycopeptide-cephalosporin antibiotic TD-1792 against vancomycin-nonsusceptible Staphylococcus isolates” (Antimicrob Agents Chemother, 2010)
Values after ≈ are worked out from the molar mass of the structure shown.

Tests used:
Type in all cases: functional
Staphylococcus aureus [1] = assay: Antimicrobial activity against vancomycin-intermediate Staphylococcus aureus isolate MU50 assessed as bacterial count at 32 times MIC after 24 hrs by colony counting method in presence of 50% human serum
Outline: (§1)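 Triplicate 24-h time-kill in 50% human serum (heated 56°C 1 h, filtered) mixed with supplemented Mueller-Hinton broth, giving final 25 μg/ml Ca broth strength for TD-1792 and 50 for daptomycin. […] Samples from 0 to 24 h were counted on BHI agar (35°C, 24 h). Value is log10 CFU/ml change from baseline.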

Staphylococcus aureus [2] = assay: Antimicrobial activity against vancomycin-resistant Staphylococcus aureus isolate PA after 24 hrs by microdilution method
Outline: (§2)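 Broth microdilution per CLSI, inoculum 5 × 10^5 CFU/ml, Mueller-Hinton broth with 12.5 μg/ml magnesium and 25 μg/ml calcium (SMHB). Daptomycin was instead tested in SMHB at physiologic calcium (final 1.1 to 1.3 mM). Incubation 24 h at 35°C; MIC read; run in duplicate. MBC from 5-μl samples of clear wells plated on BHI agar, 24 h at 35°C.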

Staphylococcus aureus [3] = assay: Antimicrobial activity against vancomycin-heteroresistant Staphylococcus aureus after 24 hrs by microdilution method; details: Staphylococcus aureus, 24 h; outline: as §2
Staphylococcus aureus [4] = assay: Antimicrobial activity against vancomycin-heteroresistant Staphylococcus aureus after 24 hrs by microdilution method in presence of 50% human serum
Outline: (§3)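 Broth microdilution per CLSI, inoculum 5 × 10^5 CFU/ml, 24 h at 35°C, in duplicate. Medium was 50% (vol/vol) human serum plus 50% broth, final 25 SMHB for TD-1792 and 50 SMHB for daptomycin. Serum was heated 56°C for 1 h and filtered through 0.8, 0.5 and 0.22 μm. MBC by plating clear wells on BHI agar.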

Staphylococcus aureus [5] = assay: Antimicrobial activity against vancomycin-resistant Staphylococcus aureus isolate MI assessed as bacterial count at 4 times MIC after 24 hrs by colony counting method
Outline: (§4)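 Time-kill in triplicate. Mid-exponential culture (OD600 ~0.3) diluted in supplemented Mueller-Hinton broth to 5 × 10^6 CFU/ml. Daptomycin was run at physiologic calcium, 1.1 to 1.3 mM. […] Samples at 0, 1, 4, 8 and 24 h were diluted in cold saline or vacuum filtered, then spiral-plated on BHI agar for 24 h at 35°C. Value is the log10 CFU/ml change from baseline at 24 h.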

Staphylococcus aureus [6] = assay: Ratio of MIC for vancomycin-intermediate Staphylococcus aureus in presence of 50% human serum to MIC for vancomycin-intermediate Staphylococcus aureus
Staphylococcus aureus [7] = assay: Antimicrobial activity against vancomycin-resistant Staphylococcus aureus isolate PA assessed as bacterial count at 32 times MIC after 24 hrs by colony counting method in presence of 50% human serum
Outline: (§5)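 Time-kill in triplicate, starting inoculum 5 × 10^6 CFU/ml from a mid-exponential culture. Medium was 50% heat-treated, filtered human serum plus 50% broth, final 25 SMHB for TD-1792 and 50 SMHB for daptomycin. Drug at multiples of MIC. Samples to 24 h were plated on BHI agar for 24 h at 35°C. Value is the log10 CFU/ml change from baseline at 24 h.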

Staphylococcus aureus [8] = assay: Antimicrobial activity against vancomycin-intermediate Staphylococcus aureus isolate NJ992 assessed as bacterial count at 4 times MIC after 24 hrs by colony counting method in presence of 50% human serum; outline: as §1
Staphylococcus aureus [9] = assay: Antimicrobial activity against vancomycin-intermediate Staphylococcus aureus isolate MU50 after 24 hrs by microdilution method in presence of 50% human serum; details: isolate MU50, 24 h; outline: as §3
Staphylococcus aureus [10] = assay: Antimicrobial activity against vancomycin-resistant Staphylococcus aureus isolate PA assessed as bacterial count at 4 times MIC after 24 hrs by colony counting method; outline: as §4
Staphylococcus aureus [11] = assay: Antimicrobial activity against vancomycin-intermediate Staphylococcus aureus isolate MU50 assessed as bacterial count at 4 times MIC after 24 hrs by colony counting method in presence of 50% human serum; outline: as §1
[12] = test system: Staphylococcus haemolyticus; assay: Antimicrobial activity against vancomycin-intermediate Staphylococcus haemolyticus after 24 hrs by microdilution method in presence of 50% human serum; details: for MBC / MIC50 / MIC90: Staphylococcus haemolyticus, 24 h
Outline: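 Broth microdilution MIC/MBC (5 × 10^5 CFU/ml, 24 h, 35°C, duplicate) in 50% heat-treated (56°C, 1 h), filtered human serum plus supplemented Mueller-Hinton broth, with final broth strength 25 for TD-1792 and 50 for daptomycin. MBC was taken by plating clear wells on BHI agar.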

Staphylococcus aureus [13] = assay: Antimicrobial activity against vancomycin-resistant Staphylococcus aureus isolate MI assessed as bacterial count at 16 times MIC after 24 hrs by colony counting method in presence of 50% human serum; outline: as §5
Staphylococcus aureus [14] = assay: Antimicrobial activity against vancomycin-resistant Staphylococcus aureus isolate PA assessed as bacterial count at 16 times MIC after 24 hrs by colony counting method; outline: as §4
Staphylococcus aureus [15] = assay: Antimicrobial activity against vancomycin-resistant Staphylococcus aureus isolate MI assessed as bacterial count at 32 times MIC after 24 hrs by colony counting method in presence of 50% human serum; outline: as §5
Staphylococcus aureus [16] = assay: Antimicrobial activity against vancomycin-resistant Staphylococcus aureus isolate MI assessed as bacterial count at 16 times MIC after 24 hrs by colony counting method; outline: as §4
Staphylococcus aureus [17] = assay: Antimicrobial activity against vancomycin-intermediate Staphylococcus aureus isolate NJ992 after 24 hrs by microdilution method; details: isolate NJ992, 24 h; outline: as §2
Staphylococcus aureus [18] = assay: Antimicrobial activity against vancomycin-intermediate Staphylococcus aureus isolate NJ992 assessed as bacterial count at 16 times MIC after 24 hrs by colony counting method
Outline: (§6)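 24-h time-kill run in triplicate in supplemented Mueller-Hinton broth (12.5 μg/ml Mg, 25 μg/ml Ca), adjusted to 1.1–1.3 mM Ca for daptomycin. […] Samples were taken at 0, 1, 4, 8 and 24 h and counted on BHI agar after 24 h at 35°C. Value is log10 CFU/ml change from baseline at 24 h.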

Staphylococcus aureus [19] = assay: Antimicrobial activity against vancomycin-intermediate Staphylococcus aureus isolate MU50 assessed as bacterial count at 16 times MIC after 24 hrs by colony counting method; outline: as §4
Staphylococcus aureus [20] = assay: Antimicrobial activity against vancomycin-intermediate Staphylococcus aureus isolate NJ992 assessed as bacterial count at 32 times MIC after 24 hrs by colony counting method in presence of 50% human serum; outline: as §1
Staphylococcus aureus [21] = assay: Antimicrobial activity against vancomycin-resistant Staphylococcus aureus isolate NY after 24 hrs by microdilution method in presence of 50% human serum; outline: as §3
Staphylococcus aureus [22] = assay: Ratio of MIC for vancomycin-intermediate Staphylococcus aureus isolate MU50 in presence of 50% human serum to MIC for vancomycin-intermediate Staphylococcus aureus isolate MU50
Outline: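 Ratio of the broth microdilution MIC (5 × 10^5 CFU/ml, 24 h, 35°C, duplicate) measured in 50% heat-treated human serum/supplemented Mueller-Hinton broth to the MIC measured in supplemented broth alone.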

Staphylococcus aureus [23] = assay: Antimicrobial activity against vancomycin-intermediate Staphylococcus aureus isolate MU50 assessed as bacterial count at 4 times MIC after 24 hrs by colony counting method; outline: as §6

Compound	log10CFU/ml (Staphylococcus aureus [1])	MBC (Staphylococcus aureus [2]) [mg/L]	MIC (Staphylococcus aureus [2]) [mg/L]	MBC (Staphylococcus aureus [3]) [mg/L]	MIC50 (Staphylococcus aureus [3]) [mg/L]	MIC90 (Staphylococcus aureus [3]) [mg/L]	MBC (Staphylococcus aureus [4]) [mg/L]	MIC50 (Staphylococcus aureus [4]) [mg/L]	MIC90 (Staphylococcus aureus [4]) [mg/L]	log10CFU/ml (Staphylococcus aureus [5])	Ratio (Staphylococcus aureus [6])	log10CFU/ml (Staphylococcus aureus [7])	log10CFU/ml (Staphylococcus aureus [8])	MBC (Staphylococcus aureus [9]) [mg/L]	MIC (Staphylococcus aureus [9]) [mg/L]	log10CFU/ml (Staphylococcus aureus [10])	log10CFU/ml (Staphylococcus aureus [11])	MBC50 [12] [mg/L]	MBC90 [12] [mg/L]	MBC [12] [mg/L]	other results
CN[C@H](CC(C)C)C(=O)N[C@H]1C(=O)N[C@@H](CC(N)=O)C(=O)N[C@H]2C(=O)N[C@H]3C(=O)N[C@H](C(=O)N[C@H](C(=O)NCCCO/N=C(\C(=O)N[C@@H]4C(=O)N5C(C(=O)[O-])=C(C[n+]6ccccc6)CS[C@H]45)c4nc(N)sc4Cl)c4cc(O)cc(O)c4-c4cc3ccc4O)[C@H](O)c3ccc(c(Cl)c3)Oc3cc2cc(c3O[C@@H]2O[C@H](CO)[C@@H](O)[C@H](O)[C@H]2O[C@H]2C[C@](C)(N)[C@H](O)[C@H](C)O2)Oc2ccc(cc2Cl)[C@H]1O	4.81	0.125 (≈ 0.063 µM)	0.03 (≈ 0.0151 µM)	0.015 (≈ 0.00756 µM)	0.06 (≈ 0.0303 µM)	0.125 (≈ 0.063 µM)	0.03	0.25	0.5	2.95	2	5.09	3.61	0.25	0.25	4.06	3.05	0.25	0.5	0.03	MIC50 [12]: 0.25 mg/L; MIC90 [12]: 0.5 mg/L; log10CFU/ml (Staphylococcus aureus [13]): 4.11; log10CFU/ml (Staphylococcus aureus [14]): 4.17; log10CFU/ml (Staphylococcus aureus [15]): 4.03; log10CFU/ml (Staphylococcus aureus [16]): 3.34; MBC (Staphylococcus aureus [17]): 0.06 mg/L (≈ 0.0303 µM); MIC (Staphylococcus aureus [17]): 0.06 mg/L (≈ 0.0303 µM); log10CFU/ml (Staphylococcus aureus [18]): 4.94; log10CFU/ml (Staphylococcus aureus [19]): 4.94; log10CFU/ml (Staphylococcus aureus [20]): 4.92; MBC (Staphylococcus aureus [21]): 0.5 mg/L; MIC (Staphylococcus aureus [21]): 0.25 mg/L; Ratio (Staphylococcus aureus [22]): 2; log10CFU/ml (Staphylococcus aureus [23]): 3.77
CCCCCCCCCC(=O)N[C@@H](Cc1c[nH]c2ccccc12)C(=O)N[C@H](CC(N)=O)C(=O)N[C@@H](CC(=O)O)C(=O)N[C@@H]1C(=O)NCC(=O)N[C@@H](CCCN)C(=O)N[C@@H](CC(=O)O)C(=O)N[C@H](C)C(=O)N[C@@H](CC(=O)O)C(=O)NCC(=O)N[C@H](CO)C(=O)N[C@@H]([C@H](C)CC(=O)O)C(=O)N[C@@H](CC(=O)c2ccccc2N)C(=O)O[C@@H]1C	5.23	0.25 (≈ 0.154 µM)	0.25 (≈ 0.154 µM)	0.25 (≈ 0.154 µM)	1 (≈ 0.617 µM)	1 (≈ 0.617 µM)	1	1	4	4.59	2	5.11	4.78	2	2	3.33	4.01	4	8	1	MIC50 [12]: 1 mg/L; MIC90 [12]: 4 mg/L; log10CFU/ml (Staphylococcus aureus [13]): 4.6; log10CFU/ml (Staphylococcus aureus [14]): 5.14; log10CFU/ml (Staphylococcus aureus [15]): 5.11; log10CFU/ml (Staphylococcus aureus [16]): 4.96; MBC (Staphylococcus aureus [17]): 1 mg/L (≈ 0.617 µM); MIC (Staphylococcus aureus [17]): 1 mg/L (≈ 0.617 µM); log10CFU/ml (Staphylococcus aureus [18]): 4.68; log10CFU/ml (Staphylococcus aureus [19]): 5.12; log10CFU/ml (Staphylococcus aureus [20]): 5.04; MBC (Staphylococcus aureus [21]): 0.25 mg/L; MIC (Staphylococcus aureus [21]): 0.25 mg/L; Ratio (Staphylococcus aureus [22]): 2; log10CFU/ml (Staphylococcus aureus [23]): 3.02
